In ChEMBL document CHEMBL1125157, “Synthesis and biological evaluation of 14-alkoxymorphinans. 3. Extensive study on cyprodime-related compounds” (J Med Chem, 1990):
The source made the active and inactive calls. No cut-off for these calls is given here.

How the values were obtained:
[1] = biological target: Kappa-type opioid receptor (Mus musculus) (UniProt P33534); experiment: Antagonistic activity (Ke) at Opioid receptor kappa 1 was determined against ethylketocyclazocine in the mouse vas deferens (MVD); format: functional, tissue-based
Outline: (§1)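 Mouse vas deferens antagonism was measured against normorphine (μ), ethylketocyclazocine (κ) or DADLE (δ in this tissue). Ke = [antagonist]/(DR − 1), where DR is the ratio of equiactive agonist concentrations with and without antagonist. Antagonist concentrations were chosen to give a dose ratio between 3 and 10 against the relevant agonist.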

[2] = biological target: Mu-type opioid receptor (Cavia porcellus) (UniProt P97266); experiment: Agonist potency against Opioid receptor mu 1 expressed as the ratio of the ED40 concentrations of the ethylketocyclazocin and compound in guinea pig ileum TS= Too shallow to estimate ED40; format: functional, tissue-based
Outline: (§2)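 Agonist activity tested on electrically stimulated isolated tissue twitch (mouse vas deferens and guinea pig ileum). ED40 is the concentration giving 40% inhibition of twitch height. Potency is given as the ratio of the ED40 of the reference agonist (normorphine, ethylketocyclazocine or DADLE) to that of the test compound. TS marks a curve too shallow to reach 40% inhibition. NA means no agonist activity was detected.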

[3] = biological target: Delta-type opioid receptor (Mus musculus) (UniProt P32300); experiment: Antagonistic activity (Ke) at Opioid receptor delta 1 was determined against DADLE in the mouse vas deferens (MVD); format: functional, tissue-based; outline: as §1
[4] = biological target: Mu-type opioid receptor (Mus musculus) (UniProt P42866); experiment: Antagonistic activity (Ke) against nor-morphine and Opioid receptor mu 1 of mouse vas deferens assay; format: functional, tissue-based; outline: as §1
[5] = biological target: Mu-type opioid receptor (Homo sapiens) (UniProt P35372); experiment: Agonist potency against mu opioid receptor expressed as the ratio of the ED40 concentrations of the DADLE and compound in guinea pig ileum; NA= No agonist activity detected; format: functional, tissue-based; outline: as §2
[6] = biological target: Mu-type opioid receptor (Homo sapiens) (UniProt P35372); experiment: Agonist potency against mu opioid receptor expressed as the ratio of the ED40 concentrations of the normorphine and compound in guinea pig ileum; NA= No agonist activity detected; format: functional, tissue-based; outline: as §2
[7] = biological target: T1, Opioid receptors; mu & delta (Homo sapiens) (UniProt P41143+P35372); experiment: Selectivity ratio was determined using the Ke value of Opioid receptor delta 1 to that of Opioid receptor mu 1
Outline: (§3)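 Selectivity is the ratio of Ke values from mouse vas deferens antagonism, with Ke = [antagonist]/(DR − 1). DADLE gave the δ value, ethylketocyclazocine the κ value and normorphine the μ value. Antagonist concentrations gave a dose ratio of 3–10.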

[8] = biological target: Opioid receptors; mu & kappa (Homo sapiens) (UniProt P41145+P35372); experiment: Selectivity ratio was determined using the Ke value of kappa receptor to that of mu receptor; outline: as §3
[9] = biological target: Mu-type opioid receptor (Homo sapiens) (UniProt P35372); experiment: Agonist potency against mu opioid receptor expressed as the ratio of the ED40 concentrations of the ethylketocyclazocin and compound in guinea pig ileum; format: functional, tissue-based; outline: as §2
[10] = biological target: Mu-type opioid receptor (Cavia porcellus) (UniProt P97266); experiment: Agonist potency against Opioid receptor mu 1 expressed as the ratio of the ED40 concentrations of the ethylketocyclazocin and compound in guinea pig ileum; format: functional, tissue-based; outline: as §2
[11] = biological target: Mu-type opioid receptor (Cavia porcellus) (UniProt P97266); experiment: (§4) Agonist potency against Opioid receptor mu 1 expressed as the ratio of the ED40 concentrations of the normorphine and compound in guinea pig ileum; NA= No agonist activity detected; format: functional, tissue-based; outline: as §2
[12] = biological target: Mu-type opioid receptor (Mus musculus) (UniProt P42866); experiment: as §4; format: functional, tissue-based; outline: as §2
[13] = biological target: Delta-type opioid receptor (Mus musculus) (UniProt P32300); experiment: Antagonistic activity (Ke) at Opioid receptor delta 1 was determined against DADLE in the mouse vas deferens (MVD) method.; format: functional, tissue-based; outline: as §1
[14] = biological target: Mu-type opioid receptor (Homo sapiens) (UniProt P35372); experiment: Agonist potency against mu opioid receptor expressed as the ratio of the ED40 concentrations of the DADLE and compound in guinea pig ileum; format: functional, tissue-based; outline: as §2
[15] = biological target: T1, Opioid receptors; mu & delta (Homo sapiens); experiment: Selectivity ratio was determined using the Ke value of Opioid receptor delta 1 to that of mu receptor; outline: as §3
[16] = biological target: Mu-type opioid receptor (Homo sapiens) (UniProt P35372); experiment: Agonist potency against mu opioid receptor expressed as the ratio of the ED40 concentrations of the ethylketocyclazocin and compound in guinea pig ileum TS= Too shallow to estimate ED40; format: functional, tissue-based; outline: as §2
[17] = biological target: Mu-type opioid receptor (Homo sapiens) (UniProt P35372); experiment: Agonist potency against mu opioid receptor expressed as the ratio of the ED40 concentrations of the normorphine and compound in guinea pig ileum; TS= Too shallow to estimate ED40; format: functional, tissue-based; outline: as §2
[18] = biological target: Mu-type opioid receptor (Cavia porcellus) (UniProt P97266); experiment: Agonist potency against Opioid receptor mu 1 expressed as the ratio of the ED40 concentrations of the DADLE and compound in guinea pig ileum […]; format: functional, tissue-based; outline: as §2
[19] = biological target: Mu-type opioid receptor (Mus musculus) (UniProt P42866); experiment: Agonist potency against Opioid receptor mu 1 expressed as the ratio of the ED40 concentrations of the normorphine and compound in guinea pig ileum; format: functional, tissue-based; outline: as §2

Chain of Mu-type opioid receptor (Mus musculus) (P42866 whole entry): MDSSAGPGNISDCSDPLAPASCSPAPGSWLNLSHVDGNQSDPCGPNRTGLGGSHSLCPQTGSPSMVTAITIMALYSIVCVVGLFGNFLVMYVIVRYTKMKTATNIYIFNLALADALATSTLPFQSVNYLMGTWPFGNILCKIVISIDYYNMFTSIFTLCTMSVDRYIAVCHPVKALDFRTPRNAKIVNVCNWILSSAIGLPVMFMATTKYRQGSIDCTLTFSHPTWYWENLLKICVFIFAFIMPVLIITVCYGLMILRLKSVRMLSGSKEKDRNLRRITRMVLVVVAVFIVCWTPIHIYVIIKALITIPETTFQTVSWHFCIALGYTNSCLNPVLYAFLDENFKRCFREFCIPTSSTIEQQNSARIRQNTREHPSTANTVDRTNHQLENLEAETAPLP
Chain of Mu-type opioid receptor (Cavia porcellus) (P97266 whole entry): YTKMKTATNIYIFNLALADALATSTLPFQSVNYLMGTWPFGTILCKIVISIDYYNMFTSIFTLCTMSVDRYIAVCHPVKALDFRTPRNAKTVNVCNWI
Chain of Delta-type opioid receptor (Mus musculus) (P32300 whole entry): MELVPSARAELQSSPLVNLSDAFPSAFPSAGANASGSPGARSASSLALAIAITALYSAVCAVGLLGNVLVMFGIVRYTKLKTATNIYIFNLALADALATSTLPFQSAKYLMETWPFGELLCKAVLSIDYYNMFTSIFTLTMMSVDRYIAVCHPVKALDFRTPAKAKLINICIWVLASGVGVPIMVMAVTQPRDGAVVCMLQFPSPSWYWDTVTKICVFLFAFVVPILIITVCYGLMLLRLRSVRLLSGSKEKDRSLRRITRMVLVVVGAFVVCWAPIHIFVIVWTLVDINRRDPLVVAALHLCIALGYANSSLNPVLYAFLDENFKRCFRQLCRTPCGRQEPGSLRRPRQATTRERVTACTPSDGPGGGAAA
Chain of Kappa-type opioid receptor (Mus musculus) (P33534 whole entry): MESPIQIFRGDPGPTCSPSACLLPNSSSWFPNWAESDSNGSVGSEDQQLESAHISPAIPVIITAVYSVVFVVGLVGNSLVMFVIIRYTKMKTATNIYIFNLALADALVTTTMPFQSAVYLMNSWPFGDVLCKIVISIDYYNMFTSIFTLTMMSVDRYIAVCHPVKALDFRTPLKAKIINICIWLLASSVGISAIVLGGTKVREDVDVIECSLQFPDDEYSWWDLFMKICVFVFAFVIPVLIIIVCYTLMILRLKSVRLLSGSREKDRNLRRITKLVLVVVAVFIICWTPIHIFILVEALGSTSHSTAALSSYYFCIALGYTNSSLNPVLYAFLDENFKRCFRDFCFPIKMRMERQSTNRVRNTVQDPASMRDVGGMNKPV
Chain of Mu-type opioid receptor (Homo sapiens) (P35372 whole entry): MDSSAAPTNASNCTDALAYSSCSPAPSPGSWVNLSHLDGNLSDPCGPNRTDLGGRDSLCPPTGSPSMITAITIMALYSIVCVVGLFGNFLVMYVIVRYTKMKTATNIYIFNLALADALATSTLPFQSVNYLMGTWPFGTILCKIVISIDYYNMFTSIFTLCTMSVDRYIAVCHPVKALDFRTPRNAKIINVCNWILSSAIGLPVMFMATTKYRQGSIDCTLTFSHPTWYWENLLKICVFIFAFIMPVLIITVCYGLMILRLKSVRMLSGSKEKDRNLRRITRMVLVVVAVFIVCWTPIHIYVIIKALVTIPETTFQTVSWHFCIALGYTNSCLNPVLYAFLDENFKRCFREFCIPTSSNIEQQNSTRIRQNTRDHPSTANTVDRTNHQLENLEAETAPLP
Chain of Opioid receptors; mu & kappa (Homo sapiens) (P35372 whole entry, looked up): as the sequence (P35372 whole entry) above
Chain of Opioid receptors; mu & kappa (Homo sapiens) (P41145 whole entry, looked up): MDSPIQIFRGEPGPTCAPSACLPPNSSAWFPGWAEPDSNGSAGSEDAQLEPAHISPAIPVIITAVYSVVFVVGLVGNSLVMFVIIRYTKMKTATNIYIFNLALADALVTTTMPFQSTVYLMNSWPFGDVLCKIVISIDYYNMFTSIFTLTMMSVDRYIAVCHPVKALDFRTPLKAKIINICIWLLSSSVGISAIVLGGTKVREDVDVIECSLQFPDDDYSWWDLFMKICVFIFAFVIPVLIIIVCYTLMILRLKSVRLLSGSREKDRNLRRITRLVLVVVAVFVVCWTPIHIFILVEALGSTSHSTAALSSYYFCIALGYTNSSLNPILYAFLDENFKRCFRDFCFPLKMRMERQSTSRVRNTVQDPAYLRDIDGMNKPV
T1 sequence (P35372 whole entry, looked up): as the sequence (P35372 whole entry) above
T1 sequence (P41143 whole entry, looked up): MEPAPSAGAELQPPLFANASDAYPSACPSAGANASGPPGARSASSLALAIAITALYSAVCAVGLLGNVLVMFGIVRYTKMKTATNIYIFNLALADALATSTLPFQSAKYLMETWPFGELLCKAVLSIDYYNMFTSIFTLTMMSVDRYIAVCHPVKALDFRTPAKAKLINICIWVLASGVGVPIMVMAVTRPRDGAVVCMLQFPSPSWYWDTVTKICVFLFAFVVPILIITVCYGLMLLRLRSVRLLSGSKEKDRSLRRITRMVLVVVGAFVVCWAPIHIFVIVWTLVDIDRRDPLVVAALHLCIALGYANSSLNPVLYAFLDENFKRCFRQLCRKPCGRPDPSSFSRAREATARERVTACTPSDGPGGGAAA

SMILES | Ke [1] [nM] | Ke [3] [nM] | Ke [4] [nM] | Ratio [5] | Ratio [6] | Selectivity ratio [7] | Selectivity ratio [8] | Ratio [9] | Ke [13] [µM] | also measured
C=CCN1CC[C@]23CC(=O)CC[C@@]2(OC)[C@H]1Cc1ccc(OC)c(OC)c13 | 3900 | 179 | 118 | inactive | inactive | – | – | – | – | Ratio [2]: inactive
C=CCN1CC[C@]23CC(=O)CC[C@@]2(OCC)[C@H]1Cc1cccc(OC)c13 | 2560 | 3740 | 81 | inactive | inactive | 46 | 32 | 0.0004 | – | –
CO[C@@]12CCC(=O)C[C@@]13CCN(CC1CC1)[C@@H]2Cc1cccc(O)c13 | – | – | – | – | – | – | – | – | – | Ratio [10]: 0.0007; Ratio [11]: inactive; Ratio [12]: 0.001
CCCCOc1cccc2c1[C@]13CCN(CC4CC4)[C@H](C2)[C@]1(OC)CCC(=O)C3 | 811 | – | 21 | – | – | – | – | – | 2.05 | –
C=CCN1CC[C@]23CC(=O)CC[C@@]2(OC)[C@H]1Cc1cccc(OC)c13 | 6040 | – | 230 | – | – | – | – | – | 6.45 | –
COc1cccc2c1[C@]13CCN(CC4CC4)[C@H](C2)[C@]1(OC)CCC(=O)C3 | – | – | – | – | – | 110 | 28 | – | – | –
C=CCN1CC[C@]23CC(=O)CC[C@@]2(OCC)[C@H]1Cc1ccc(OC)c(OC)c13 | 6190 | 665 | 184 | – | – | 3.6 | 34 | 0.001 | – | Ratio [14]: 1
CO[C@@]12CCC(=O)[C@@H]3Oc4cccc5c4C31CCN(CC1CC1)[C@@H]2C5 | 648 | – | 168 | – | – | – | – | – | 4.03 | Selectivity ratio [15]: 24
CCO[C@@]12CCC(=O)C[C@@]13CCN(CC1CC1)[C@@H]2Cc1cccc(OC)c13 | 1130 | 2130 | 21.7 | inactive | inactive | 98 | 52 | 0.0014 | – | –
CO[C@@]12CCC(=O)C[C@@]13CCN(CC1CC1)[C@@H]2Cc1cccc(OC(C)C)c13 | 2410 | 11300 | 108 | inactive | – | 105 | 22 | – | – | –
COc1ccc2c(c1OC)[C@]13CCN(CC4CC4)[C@H](C2)[C@]1(OC)CCC(=O)C3 | 2100 | – | 120 | inactive | inactive | – | – | – | 0.744 | Ratio [16]: inactive
CCO[C@@]12CCC(=O)C[C@@]13CCN(CC1CC1)[C@@H]2Cc1ccc(OC)c(OC)c13 | 5300 | 1540 | 46 | inactive | – | 33 | 115 | 0.0015 | – | Ratio [17]: inactive
CO[C@@]12CCC(=O)C[C@@]13CCN(CC1CC1)[C@@H]2Cc1ccccc13 | – | – | – | – | – | – | – | – | – | Ratio [18]: 0.004; Ratio [10]: 0.0008; Ratio [19]: 0.0004
